A word on the half-life: it is how long it takes for the measured level to halve.

Series [1] in a line: Neuroprotective activity against oxygen-glucose deprivation-induced toxicity in Sprague-Dawley rat primary cortical neurons at 50 uM […] measured after 24 hrs by MTT assay relative to clomethiazole. In kind it is functional, Cerebral cortex neuron. (Tetrazolium assays rely on reduction of a dye to a coloured formazan, in cell work by metabolically active cells.)
Series [2] relates to Cerebral cortex neuron. As to the kind of experiment: Activation of Gamma-aminobutyric acid type-A receptor in Sprague-Dawley rat primary cortical neurons assessed as inhibition of glutamate-induced cytotoxicity at 50 uM […] measured after 24 hrs by MTT assay. The class given is cell-based.
Series [3] in a line: Drug uptake in C57BL/6 mouse brain at 4.5 umol/kg, ip after 20 mins. In kind it is ADME, organism-based. The note with it: read-out: Drug uptake. The gist of the method: (§1)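 Male C57BL/6 mice, 8–10 weeks, dosed i.p. at 4.5 µmol/kg, four per drug. Brains taken 20 min later and extracted in cold acetonitrile/MeOH (1:1) with internal standard. Parent and metabolite quantified by LC-MS/MS in MRM mode against brain-matrix calibration of 1–100 ng/mL. Mean ± SEM, n=4.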

Series [4] relates to Cerebral cortex neuron. The experiment in a line: Activation of Gamma-aminobutyric acid type-A receptor in Sprague-Dawley rat primary cortical neurons assessed as inhibition of glutamate-induced cytotoxicity at 50 uM incubated for 1 hr prior to glutamate-challenge measured after 24 hrs by MTT assay in presence of picrotoxin. In kind it is cell-based.
Series [5] in a line: Chemical stability of the compound in phosphate buffer at pH 7.4 after 5 days by HPLC-UV analysis. The class given is physicochemical. Conditions: pH 7.4, 120 h. Put shortly:
(§2)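 10 µM compound plus 10 µM internal standard in 100 mM phosphate buffer, pH 7.4, 2% DMSO final, held at room temperature in the autosampler. Repeated HPLC injections with UV detection at 254 nm and a C18 gradient. Parent-to-standard peak-area ratio divided by the time-zero value gives % remaining.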

Series [6] concerns Brain. As to the kind of experiment: Drug uptake in C57BL/6 mouse brain assessed as beta-Phenyl-4-methyl-5-thiazoleethanol level at 4.5 umol/kg, ip after 20 mins. In kind it is ADME, organism-based. Conditions: in vivo. The gist of the method: as §1
Another series concerns Hippocampus. As to the kind of experiment: Neuroprotective activity against amyloid beta-induced long term potentiation impairment in human APP […] mutant and PS1 M146L mutant transgenic mouse hippocampal slice at 100 uM incubated for 5 mins by field excitatory post-synaptic potential analysis. In kind it is functional, tissue-based. The gist of the method: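 APP/PS1 (line 6.2) hippocampal slices, 400 µm, kept at 29°C in oxygenated saline. CA1 fEPSPs recorded in stratum radiatum after a 15 min baseline at about 35% of maximal response. Compound at 100 µM perfused 5 min before theta-burst tetanus of the Schaffer collaterals. LTP analysed at 50–80 min by two-way ANOVA.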

The test system of another series is Mus musculus. The experiment in a line: Procognitive activity in C57BL/6 mouse assessed as reversal of scopolamine-induced memory deficit at 4.5 umol/kg, ip administered 10 mins post scopolamine-challenge and 20 mins prior to training measured after 24 hrs by step-through passive avoidance test. In kind it is functional, organism-based. The gist of the method: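 Male C57BL/6 mice, 8–10 weeks. Scopolamine 1.0 mg/kg i.p. given 30 min before training; drug at 4.5 µmol/kg i.p. given 20 min before training. At 24 h after training, latency to enter the dark compartment was recorded without shock. One-way ANOVA with Bonferroni test.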

Series [7] can be described thus: Half life of the compound in phosphate buffer at pH 7.4 by HPLC-UV analysis. In kind it is physicochemical. Put shortly:
as §2

Series [8] has as its system Brain. As to the kind of experiment: Drug uptake in C57BL/6 mouse brain assessed as [1-[beta-(4-Methyl-5-thiazolyl)ethanol]-4-(3-pyridinyl)]-1H-1,2,3-triazole level at 4.5 umol/kg, ip after 20 mins. In kind it is ADME, organism-based. Conditions: in vivo. The gist of the method:
as §1

Series [9] in a line: Neuroprotective activity against oxygen-glucose deprivation-induced toxicity in Sprague-Dawley rat primary cortical neurons assessed as increase in cell survival at 50 uM […] measured after 24 hrs by MTT assay relative to vehicle-treated control. In kind it is functional, Cerebral cortex neuron.

Active and inactive are the calls of the source. No cut-off for these calls is given here.

In series [1], `COC(c1ccccc1)c1scnc1C` (centres undefined) registered an Activity of 110.2%.

In the case of `Cc1ncsc1C(O)c1ccc(Cl)cc1` (centres undefined), in [1], the Activity was found to be 25%.

The molecule `Cc1ncsc1C(CO)n1nncc1-c1cccnc1` (centres undefined) returned an Activity in [1] of 92.9%.

`Cc1ncsc1C(CO)c1ccccc1` (centres undefined): the result in the series with Cerebral cortex neuron [2] was Active. Further, the concentration at 20 min in series [3] turned out to be 32.9 ng/mL. In addition, the result with Cerebral cortex neuron [4] was inactive. The same molecule yielded an Activity in series [1] of 99.6%.

In series [1], `Cc1ncsc1C(O)Cc1ccccc1` (centres undefined) displayed an Activity of 102%.

In turn, `Cc1ccc2c(c1)c1c(n2CCc2scnc2C)CCN(C)C1` yielded an Activity in [1] of 15.4%.

The molecule `Cc1ncsc1C(c1ccccc1)n1cc(Cc2ccccc2)nn1` (centres undefined) yielded an Activity in series [1] of 88.3%.

`Cc1ncsc1C(O)c1ccccc1` (centres undefined) showed an Activity in series [1] of 94%.

`Cc1ncsc1C(c1ccccc1)n1cc(-c2cncn2C)nn1` (centres undefined) had an Activity in series [1] of 93.9%.

`Cc1ncsc1C(c1ccccc1)n1cc(-c2ccsc2)nn1` (centres undefined): the Activity in [1] came to 62%.

Regarding `Cc1ncsc1C(OCCOCCO)c1ccccc1` (centres undefined), the outcome with Cerebral cortex neuron [2] was Active. The outcome in the series with Cerebral cortex neuron [4] was inactive. The Activity in series [1] amounted to 114.1%.

`Cc1ncsc1CCO` gave an Activity in [1] of 14.11%.

Regarding `Cc1ncsc1C(c1ccccc1)n1ccnn1` (centres undefined), the Activity in series [1] is given as 58.1%.

Regarding `Cc1ncsc1C(c1ccccc1)n1cc(-c2cncc(O)c2)nn1` (centres undefined), the Activity in series [1] was 104%.

Regarding `Cc1ncsc1C(CO[N+](=O)[O-])c1ccccc1` (centres undefined), the Stability result in series [5] was “Stable”. The Drug uptake with Brain [6] amounted to 9.5 ng/mL. Also, the outcome in the series on Hippocampus and with Mus musculus was Active. For the same molecule, in series [3], the concentration at 20 min amounted to 9.5 ng/mL.

For `Cc1ncsc1C(OC(=O)C1(CO[N+](=O)[O-])CC1)c1ccccc1` (centres undefined), the half-life in series [7] stood at 34.7 min.

As to `Cc1ncsc1C(NC(=O)C1(CO[N+](=O)[O-])CC1)c1ccccc1` (centres undefined), in series [5], the Stability result is “Stable”.

`Cc1ncsc1C(CO)c1ccc(F)cc1` (centres undefined) yielded an Activity in [1] of 98.9%.

As for `Cc1ncsc1C(Cc1ccccc1)O[N+](=O)[O-]` (centres undefined), the Stability entry in [5] is on record as “Stable”.

For `NCc1cc(O)no1`, the outcome with Cerebral cortex neuron [2] was Active. In the series with Cerebral cortex neuron [4], the result was inactive.

In the case of `Cc1ncsc1C(CO[N+](=O)[O-])n1cc(-c2cccnc2)nn1` (centres undefined), in series [5], the Stability result was “Stable”. In addition, the Drug uptake in the series with Brain [8] turned out to be 76.6 ng/mL. Besides, in [3], the concentration at 20 min amounted to 2.1 ng/mL. Also, the outcome in the series with Mus musculus was Active.

`Cc1ncsc1C(CO)c1ccc(-c2cccnc2)cc1` (centres undefined) showed an Activity in series [1] of 25%.

With `Cc1ncsc1C(CO[N+](=O)[O-])n1nncc1-c1cccnc1` (centres undefined), the Stability result in series [5] is on record as “Stable”. In the series with Mus musculus, the result was Active.

With `Cc1ncsc1C(c1ccc(F)cc1)n1cc(-c2cccnc2)nn1` (centres undefined), the Activity in series [1] is 87.2%.

On to `Cc1ncsc1C(NC(=O)OCC1(CO[N+](=O)[O-])CC1)c1ccccc1` (centres undefined), for which the outcome in the series with Hippocampus was inactive. Also, the result in the series with Mus musculus was Active. Also, the half-life in series [7] stood at 3000 min.

`Cc1ncsc1C(O)Cc1ccc(F)cc1` (centres undefined) came in with an Activity in series [1] of 101%.

`Cc1ncsc1C(OC(=O)C1(C)CC1)c1ccccc1` (centres undefined) displayed a half-life in series [7] of 380 min.

In series [1], `Cc1ncsc1C(c1ccccc1)n1cc(-c2ccccn2)nn1` (centres undefined) yielded an Activity of 50.9%.

Take `Cc1ncsc1C(OCCOCCO[N+](=O)[O-])c1ccccc1` (centres undefined): the Stability result in series [5] is “Stable”. The result in the series on Mus musculus was Active.

As for `Cc1ncsc1CCCl` [CLOMETHIAZOLE], in [9], the Activity is reported as 30%. In addition, the outcome in the series with Hippocampus was inactive.

As to `Cc1ncsc1C(c1ccccc1)n1cc(-c2cccnc2)nn1` (centres undefined), the Activity in [1] was found to be 108%.

As for `Cc1ncsc1CCn1ccnn1`, the Activity in series [1] is 51.5%.

For the molecule `Cc1ncsc1C(CO[N+](=O)[O-])c1ccc(F)cc1` (centres undefined), the Stability entry in series [5] was “Stable”. In addition, the result in the series on Mus musculus was Active.

On to `Cc1ncsc1CCn1cc(-c2cccnc2)nn1`, for which the result with Cerebral cortex neuron [4] was inactive. In addition, the Activity in [1] stood at 99.6%.

For `Cc1ncsc1C(c1ccccc1)n1cc(-c2ccccc2)nn1` (centres undefined), the Activity in series [1] is listed as 57.6%.

`Cc1ncsc1C(c1ccccc1)n1cc(-c2ccncc2)nn1` (centres undefined) showed an Activity in [1] of 90.2%.

In the case of `Cc1ncsc1C(O)c1ccc(F)cc1` (centres undefined), in series [1], the Activity is 36.8%.

With `Cc1ncsc1C(NC(=O)OCCCCO[N+](=O)[O-])c1ccccc1` (centres undefined), the Stability entry in [5] is reported as “Stable”. Besides, in the series on Mus musculus, the result was Active.

With `Cc1ncsc1C(CO)n1cc(-c2cccnc2)nn1` (centres undefined), in the series on Cerebral cortex neuron [2], the result was Active. In addition, the concentration at 20 min in [3] is 56.4 ng/mL. The result in the series on Cerebral cortex neuron [4] was inactive. Moreover, the Activity in [1] is 107.3%.

Consider `Cc1ncsc1CCn1cc(-c2ccccc2)nn1`, for which the Activity in series [1] is on record as 53.9%.

For the origin of these results see ChEMBL document CHEMBL2169780, “Design and synthesis of neuroprotective methylthiazoles and modification as NO-chimeras for neurodegenerative therapy” (J Med Chem, 2012).
